Data: PMC2649372 (Biochemistry, 2008)
Numbering of substitutions follows the chain as printed. Marks after values point to notes of the source that are not given here.

Legend:
Assay in all cases: Agonist-induced currents, voltage clamp electrophysiology in Xenopus oocytes
Type in all cases: cell-based
[1] = biological target: T1, WT 5-HT3 receptor (mouse 5-HT3A subunit) (Mus musculus, UniProt P23979); settings: WT
T1 sequence (P23979 24-483 isoform P23979-2 limits assumed): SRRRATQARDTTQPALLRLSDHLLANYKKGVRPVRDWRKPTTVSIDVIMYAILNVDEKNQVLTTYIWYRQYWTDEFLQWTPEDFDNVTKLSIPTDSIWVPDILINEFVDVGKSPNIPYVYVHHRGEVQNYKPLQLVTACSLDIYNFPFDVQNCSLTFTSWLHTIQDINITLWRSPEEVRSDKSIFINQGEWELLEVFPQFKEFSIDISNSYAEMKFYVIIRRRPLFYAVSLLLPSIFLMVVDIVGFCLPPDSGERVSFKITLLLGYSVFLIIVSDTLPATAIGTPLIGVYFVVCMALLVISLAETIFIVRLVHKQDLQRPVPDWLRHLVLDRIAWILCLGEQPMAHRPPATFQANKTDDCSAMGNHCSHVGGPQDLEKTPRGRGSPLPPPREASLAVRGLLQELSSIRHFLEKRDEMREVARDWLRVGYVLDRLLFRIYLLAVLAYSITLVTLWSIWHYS

[2] = biological target: T2, N128A mutant 5-HT3 receptor (mouse 5-HT3A subunit) (Mus musculus, UniProt P23979, N128A); settings: N128A
T2 sequence (P23979 24-483 isoform P23979-2 N128A limits assumed): T1 sequence (P23979 24-483 isoform P23979-2 limits assumed) with N105A

[3] = biological target: T3, N128E mutant 5-HT3 receptor (mouse 5-HT3A subunit) (Mus musculus, UniProt P23979, N128E); settings: N128E
T3 sequence (P23979 24-483 isoform P23979-2 N128E limits assumed): T1 sequence (P23979 24-483 isoform P23979-2 limits assumed) with N105E

[4] = biological target: T4, E129-Nha mutant 5-HT3 receptor (mouse 5-HT3A subunit) (Mus musculus, UniProt Q6J1J7)
T4 sequence (Q6J1J7 24-483): T1 sequence (P23979 24-483 isoform P23979-2 limits assumed) with F436L
Procedure, shortened: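 Mouse 5-HT3A receptor carrying Nha or Akp, introduced by nonsense suppression. Stage V-VI Xenopus oocytes were co-injected with 5 ng cRNA and 25 ng photodeprotected aminoacyl-tRNA. Controls received tRNA without an amino acid. At 24-72 h, agonist currents were recorded by two-electrode voltage clamp at -60 mV, 22-25 °C, in Ca-free ND96 (pH 7.5).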

[5] = biological target: T5, E129D mutant 5-HT3 receptor (mouse 5-HT3A subunit) (Mus musculus, UniProt P23979, E129D); settings: E129D
T5 sequence (P23979 24-483 isoform P23979-2 E129D limits assumed): T1 sequence (P23979 24-483 isoform P23979-2 limits assumed) with E106D

[6] = oocytes, holding potential −60 mV

| EC50 [1, 6] [nM] | pEC50 [1, 6] | EC50 [2] [nM] | pEC50 [2] | EC50 [3] [nM] | pEC50 [3] | EC50 [5] [nM] | pEC50 ([5]; SR = small (<100 nA) responses) | SMILES | nH (Hill coefficient) [1] | nH (Hill coefficient) [2] | nH (Hill coefficient) [3] | EC50 [4] [nM] | nH (Hill coefficient) [4] | pEC50 [4] | nH (Hill coefficient) [5] | size of agonist response (current) [5] [µA] |
| --- | --- | --- | --- | --- | --- | --- | --- | --- | --- | --- | --- | --- | --- | --- | --- | --- |
| – | – | – | – | – | – | – | – | NCCc1c[nH]c2ccc(O)cc12 [5-HT, 5-hydroxytryptamine] | 2.54 ± 0.15 | 1.34 ± 0.13 ^b | 1.48 ± 0.18 ^b | 3500 | 1.18 ± 0.12 ^b | 5.45 ± 0.04 | 1.81 ± 0.16 ^b | > 5 |
| 470 | 6.33 ± 0.02 | 1100 | 5.95 ± 0.02 | 280 | 6.56 ± 0.03 | 250 | 6.60 ± 0.10 | N=C(N)NC(=N)Nc1cccc(Cl)c1 [mCPBG, m-chlorophenylbiguanide] | 2.03 ± 0.23 | 1.33 ± 0.08 | 1.81 ± 0.019 | 560 | 1.91 ± 0.60 | 6.25 ± 0.07 | 1.19 ± 0.31 | > 5 |
